Source: publication PMC13334471 (Journal of molecular and cellular cardiology, 2026)

Legend:
[1] = biological target: tropomyosin (rabbit cardiac α-tropomyosin) (Oryctolagus cuniculus, UniProt P58772); test: LSPR binding of cTnT-C14 peptides to immobilized tropomyosin; settings: peptide 2 μM, mutants vs WT
How it was run: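 Rabbit cardiac α-Tm immobilized on a carboxyl-gold LSPR chip from 50 μg/mL in 10 mM Na acetate pH 4.0. Blocked with 1 M ethanolamine, then 1 mM 6-mercapto-1-hexanol in 30% EtOH. Peptides flowed at 20 μL/min for 4 min in 0.1 M KCl, 3 mM MgCl2, 10 mM imidazole-HCl pH 7.0; buffer dissociation to baseline or plateau. Plateau Δpm taken; 1:1 fit; KD = koff/kon.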

F-actin = F-actin (Oryctolagus cuniculus, UniProt P68135); test: LSPR direct binding of cTnT-C14 peptides to immobilized F-actin; parameters: species or system rabbit; settings: mutants vs WT
How it was run: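 Rabbit back-muscle F-actin immobilized on a carboxyl-gold LSPR chip with no Tm, run as for the Tm binding assay. Chip blocked with ethanolamine and 6-mercapto-1-hexanol. Peptides flowed at 20 μL/min in 0.1 M KCl, 3 mM MgCl2, 10 mM imidazole-HCl pH 7.0, then buffer dissociation. Plateau Δpm taken; rate constants from 1:1 fit; KD = koff/kon.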

Tm binding / binding signal (in words) [1]: non-Tm-binding
F-actin binding / binding signal (in words) (F-actin): non-actin-binding
Sequence: INVLRNRINDNQKV [E16]
